# Reference: ChEMBL document CHEMBL1157103, “Structure and anti-TB activity of trachylobanes from the liverwort Jungermannia exsertifolia ssp. cordifolia” (2010)
# Tested on: Mycobacterium tuberculosis
# Assay: Antituberculosis activity against Mycobacterium tuberculosis H37Rv ATCC 27294 after 7 to 10 days by microplate alamar blue assay
# Format: functional
# Summary of the method: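 Microdilution in 96-well format. Test materials were incubated with virulent M. tuberculosis H37Rv for 7–10 days at 0.1 to 128 μg/mL. Growth was read fluorometrically with Alamar Blue. MIC90 and percent inhibition were calculated against a 1:10 dilution of the inoculum. Rifampin served as the positive control and DMSO as the negative control.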
row,SMILES,MIC90 [µM]
1,CC(=O)O[C@@H]1CC[C@@]2(C)[C@@H]3C[C@@H]4[C@H]5C[C@@]3(CC[C@@H]2[C@@]1(C)C=O)C[C@@]45C,> 371
2,CC(=O)OC[C@]1(C)[C@H]2CC[C@@]34C[C@@H]5[C@@H](C[C@H]3[C@]2(C)CC[C@H]1O)[C@]5(C)C4,> 370
3,CC1(C)[C@H](O)CC[C@]2(C)[C@@H]1CC[C@@]13C[C@@H]4[C@@H](C[C@H]12)[C@]4(C(=O)O)C3,> 402
4,CC(=O)OC[C@@]1(C(=O)O)[C@H](OC(C)=O)CC[C@@]2(C)[C@@H]3C[C@@H]4[C@H]5C[C@@]3(CC[C@@H]21)C[C@@]45C,> 306
5,CC(=O)O[C@@H]1CC[C@]2(C)[C@H](CC[C@@]34C[C@@H]5[C@@H](C[C@H]32)[C@]5(C)C4)[C@@]1(C)CO,> 370
6,CC(=O)O[C@@H]1CC[C@]2(C)[C@H](CC[C@@]34C[C@@H]5[C@@H](C[C@H]32)[C@]5(C)C4)C1(C)C,337
7,CC1(C)CCC[C@]2(C)[C@@H]1CC[C@@]13C[C@@H]4[C@@H](C[C@H]12)[C@]4(C=O)C3,85
8,CC1(C)CCC[C@]2(C)[C@@H]1CC[C@@]13C[C@@H]4[C@@H](C[C@H]12)[C@]4(CO)C3,446
9,CC(=O)O[C@@H]1CC[C@@]2(C)[C@@H]3C[C@@H]4[C@H]5C[C@@]3(CC[C@@H]2[C@]1(C)C=O)C[C@@]45C,> 371
10,CC(=O)O[C@@H]1CC[C@]2(C)[C@H](CC[C@@]34C[C@@H]5[C@@H](C[C@H]32)[C@]5(C)C4)[C@]1(C)CO,171
11,CC1(C)[C@H](O)CC[C@]2(C)[C@@H]1CC[C@@]13C[C@@H]4[C@@H](C[C@H]12)[C@]4(C)C3,212
12,CC1(C)C(=O)CC[C@@]2(C)[C@@H]3C[C@@H]4[C@@H]5C[C@@]3(CC[C@@H]12)C[C@@]45C,173
13,CO[C@H]1/C=C/O[C@@]2(C)Oc3c(C)c(O)c4c(O)c(c(/C=N/N5CCN(C)CC5)c(O)c4c3C2=O)NC(=O)/C(C)=C\C=C\[C@H](C)[C@H](O)[C@@H](C)[C@@H](O)[C@@H](C)[C@H](OC(C)=O)[C@@H]1C [RIFAMPIN],< 0.15
